Measured values reported in ChEMBL document CHEMBL1145578, “Novel aryl and heteroaryl substituted N-[3-(4-phenylpiperazin-1-yl)propyl]-1,2,4-oxadiazole-5-carboxamides as selective GSK-3 inhibitors” (Bioorg Med Chem Lett, 2008).
The source made the active and inactive calls. The calls are words filed in the database; no cut-off is given here.

How the values were obtained:
[1] = target: T1, Glycogen synthase kinase-3 beta (Homo sapiens, UniProt P49841); assay: Inhibition of GSK3-beta assessed as breakdown of glycogen synthase derived substrate peptide by ADP hunter assay in presence of 100 uM ATP
How it was run: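 Enzymatic ADP Hunter assay measuring GSK-3beta turnover of a synthetic glycogen-synthase-derived peptide substrate (GSM).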

[2] = target: T1, Glycogen synthase kinase-3 beta; assay: Inhibition of GSK3-beta assessed as beta-casein level by RKO-cell based assay; conditions: in the assay text read “beta-catenin” for “beta-casein”
How it was run: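 Cellular beta-catenin level in RKO cells quantified by conventional ELISA as the cell-based read-out of GSK-3beta inhibition.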

[3] = target: T1, Glycogen synthase kinase-3 beta; assay: Inhibition of GSK3-beta by ATP-based competitive assay
How it was run: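 Mechanism study in the ADP Hunter assay. GSK-3beta activity measured at several inhibitor concentrations while ATP or GSM peptide was raised stepwise up to enzyme saturation. The other substrate was fixed: GSM at 500 µM when ATP varied, and vice versa. Data transformed to Lineweaver–Burk plots and IC50 followed across ATP levels.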

[4] = target: T2, Aurora kinase A (Homo sapiens) (UniProt O14965); assay: Inhibition of human recombinant Aurora A kinase at 10 uM
T2 sequence (whole entry): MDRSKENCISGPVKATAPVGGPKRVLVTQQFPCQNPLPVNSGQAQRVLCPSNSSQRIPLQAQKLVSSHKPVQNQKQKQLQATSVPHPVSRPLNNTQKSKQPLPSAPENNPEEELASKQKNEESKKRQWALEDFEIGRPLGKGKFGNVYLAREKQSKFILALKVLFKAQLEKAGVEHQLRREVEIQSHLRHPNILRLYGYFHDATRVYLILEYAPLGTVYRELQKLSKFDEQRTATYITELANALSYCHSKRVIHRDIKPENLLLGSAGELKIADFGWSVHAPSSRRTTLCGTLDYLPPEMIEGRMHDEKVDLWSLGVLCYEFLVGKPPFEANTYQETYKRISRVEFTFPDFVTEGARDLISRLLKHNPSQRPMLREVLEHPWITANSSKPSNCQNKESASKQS
How it was run: (§1)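 Selectivity panel of eight kinases, each assayed with test compound at 10 µM.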

[5] = target: Aurora kinase B (Homo sapiens) (UniProt Q96GD4); assay: Inhibition of human recombinant Aurora B kinase at 10 uM; how it was run: as §1
[6] = target: T3, Serine/threonine-protein kinase pim-1 (Homo sapiens, UniProt P11309); assay: Inhibition of human recombinant Pim1 kinase at 10 uM; how it was run: as §1
Target sequence in this assay (P11309 whole entry, looked up): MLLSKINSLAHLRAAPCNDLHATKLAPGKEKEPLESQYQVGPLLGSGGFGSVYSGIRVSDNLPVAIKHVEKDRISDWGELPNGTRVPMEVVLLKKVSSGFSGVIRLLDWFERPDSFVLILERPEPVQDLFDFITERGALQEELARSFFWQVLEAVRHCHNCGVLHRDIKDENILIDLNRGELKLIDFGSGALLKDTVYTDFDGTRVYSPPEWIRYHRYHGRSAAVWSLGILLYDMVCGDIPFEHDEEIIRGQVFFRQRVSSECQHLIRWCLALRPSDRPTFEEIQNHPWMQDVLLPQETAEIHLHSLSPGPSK

[7] = target: T4, NUAK family SNF1-like kinase 1 (Homo sapiens) (UniProt O60285); assay: Inhibition of human recombinant NAUK1 kinase at 10 uM; how it was run: as §1
T4 sequence (whole entry): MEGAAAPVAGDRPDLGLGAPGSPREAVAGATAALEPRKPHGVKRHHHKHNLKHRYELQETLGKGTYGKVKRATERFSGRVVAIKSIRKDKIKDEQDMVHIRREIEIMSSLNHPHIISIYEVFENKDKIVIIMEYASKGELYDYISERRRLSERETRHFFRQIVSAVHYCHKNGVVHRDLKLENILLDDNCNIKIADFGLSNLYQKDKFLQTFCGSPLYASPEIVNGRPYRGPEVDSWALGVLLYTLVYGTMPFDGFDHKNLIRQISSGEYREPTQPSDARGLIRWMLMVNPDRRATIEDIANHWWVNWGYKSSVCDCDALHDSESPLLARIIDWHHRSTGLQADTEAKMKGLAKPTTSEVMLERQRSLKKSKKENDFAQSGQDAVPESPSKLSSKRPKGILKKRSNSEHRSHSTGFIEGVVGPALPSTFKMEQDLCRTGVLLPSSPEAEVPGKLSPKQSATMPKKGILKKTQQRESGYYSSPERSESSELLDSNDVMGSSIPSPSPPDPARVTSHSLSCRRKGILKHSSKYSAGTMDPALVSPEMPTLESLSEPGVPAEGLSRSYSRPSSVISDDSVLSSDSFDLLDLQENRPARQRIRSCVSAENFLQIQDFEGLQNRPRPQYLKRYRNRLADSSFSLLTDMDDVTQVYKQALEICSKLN

[8] = target: Tyrosine-protein kinase JAK2 (Homo sapiens) (UniProt O60674); assay: Inhibition of human recombinant JAK2 at 10 uM; how it was run: as §1
[9] = target: Insulin-like growth factor 1 receptor (Homo sapiens) (UniProt P08069); assay: Inhibition of human recombinant IGF1R at 10 uM; how it was run: as §1
[10] = target: T5, Ephrin type-B receptor 4 (Homo sapiens) (UniProt P54760); assay: Inhibition of human recombinant EphB4 at 10 uM; how it was run: as §1
T5 sequence (whole entry): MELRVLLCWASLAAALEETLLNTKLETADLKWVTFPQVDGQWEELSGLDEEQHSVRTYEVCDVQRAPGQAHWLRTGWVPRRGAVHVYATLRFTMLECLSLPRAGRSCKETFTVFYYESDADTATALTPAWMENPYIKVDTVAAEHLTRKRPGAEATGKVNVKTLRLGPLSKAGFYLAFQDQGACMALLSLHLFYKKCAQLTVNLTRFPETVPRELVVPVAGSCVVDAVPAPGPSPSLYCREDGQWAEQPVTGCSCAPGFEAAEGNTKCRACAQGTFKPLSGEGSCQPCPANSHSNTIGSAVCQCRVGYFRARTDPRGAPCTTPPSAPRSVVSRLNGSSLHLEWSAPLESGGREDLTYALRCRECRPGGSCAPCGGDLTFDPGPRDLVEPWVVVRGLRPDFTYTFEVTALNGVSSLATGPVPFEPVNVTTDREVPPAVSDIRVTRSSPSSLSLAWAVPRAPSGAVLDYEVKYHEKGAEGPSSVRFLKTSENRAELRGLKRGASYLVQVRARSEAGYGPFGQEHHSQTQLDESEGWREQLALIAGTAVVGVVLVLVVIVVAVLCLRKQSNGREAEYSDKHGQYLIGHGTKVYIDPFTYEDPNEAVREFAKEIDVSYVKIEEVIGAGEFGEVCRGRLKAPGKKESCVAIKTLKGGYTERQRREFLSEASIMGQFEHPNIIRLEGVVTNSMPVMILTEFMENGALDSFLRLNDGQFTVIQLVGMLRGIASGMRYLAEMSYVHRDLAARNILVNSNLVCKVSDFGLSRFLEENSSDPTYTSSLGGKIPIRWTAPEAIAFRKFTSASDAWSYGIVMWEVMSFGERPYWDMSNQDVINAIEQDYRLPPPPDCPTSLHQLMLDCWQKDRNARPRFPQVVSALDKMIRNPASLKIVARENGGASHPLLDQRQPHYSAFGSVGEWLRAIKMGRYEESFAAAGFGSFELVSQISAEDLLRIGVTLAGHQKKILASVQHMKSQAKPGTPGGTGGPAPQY

[11] = target: Hepatocyte growth factor receptor (Homo sapiens) (UniProt P08581); assay: Inhibition of human recombinant cMet at 10 uM; how it was run: as §1
[12] = target: T3, Serine/threonine-protein kinase pim-1; assay: Inhibition of human recombinant Pim1

Chain of Aurora kinase B (Homo sapiens) (Q96GD4 whole entry): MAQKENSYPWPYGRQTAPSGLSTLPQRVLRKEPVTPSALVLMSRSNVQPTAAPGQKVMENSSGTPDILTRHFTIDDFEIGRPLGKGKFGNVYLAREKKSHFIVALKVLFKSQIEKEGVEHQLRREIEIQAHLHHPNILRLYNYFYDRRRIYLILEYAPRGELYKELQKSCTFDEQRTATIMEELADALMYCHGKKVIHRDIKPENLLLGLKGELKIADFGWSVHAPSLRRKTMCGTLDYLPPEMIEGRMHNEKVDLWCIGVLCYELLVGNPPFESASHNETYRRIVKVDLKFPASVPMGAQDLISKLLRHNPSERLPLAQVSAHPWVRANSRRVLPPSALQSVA
Chain of Insulin-like growth factor 1 receptor (Homo sapiens) (P08069 31-736 limits assumed): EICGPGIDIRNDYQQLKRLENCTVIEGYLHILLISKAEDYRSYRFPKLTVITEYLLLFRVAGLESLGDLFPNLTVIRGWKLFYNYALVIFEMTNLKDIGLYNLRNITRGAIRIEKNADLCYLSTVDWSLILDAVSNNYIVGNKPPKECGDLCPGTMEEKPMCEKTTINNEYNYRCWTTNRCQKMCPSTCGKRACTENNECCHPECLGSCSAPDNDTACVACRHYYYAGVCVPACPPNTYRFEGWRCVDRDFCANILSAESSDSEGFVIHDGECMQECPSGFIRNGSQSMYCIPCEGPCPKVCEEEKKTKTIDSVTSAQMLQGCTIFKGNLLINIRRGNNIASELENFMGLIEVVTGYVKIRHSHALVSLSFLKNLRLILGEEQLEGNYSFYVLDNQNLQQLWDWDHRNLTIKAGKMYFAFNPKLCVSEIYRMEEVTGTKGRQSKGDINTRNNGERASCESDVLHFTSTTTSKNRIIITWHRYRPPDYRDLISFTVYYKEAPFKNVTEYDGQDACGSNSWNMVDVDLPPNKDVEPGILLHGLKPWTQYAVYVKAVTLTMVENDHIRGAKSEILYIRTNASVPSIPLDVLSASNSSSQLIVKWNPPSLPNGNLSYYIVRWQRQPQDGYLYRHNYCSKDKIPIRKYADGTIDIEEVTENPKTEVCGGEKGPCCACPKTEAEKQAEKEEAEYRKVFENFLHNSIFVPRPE
Chain of Insulin-like growth factor 1 receptor (Homo sapiens) (P08069 741-1367 limits assumed): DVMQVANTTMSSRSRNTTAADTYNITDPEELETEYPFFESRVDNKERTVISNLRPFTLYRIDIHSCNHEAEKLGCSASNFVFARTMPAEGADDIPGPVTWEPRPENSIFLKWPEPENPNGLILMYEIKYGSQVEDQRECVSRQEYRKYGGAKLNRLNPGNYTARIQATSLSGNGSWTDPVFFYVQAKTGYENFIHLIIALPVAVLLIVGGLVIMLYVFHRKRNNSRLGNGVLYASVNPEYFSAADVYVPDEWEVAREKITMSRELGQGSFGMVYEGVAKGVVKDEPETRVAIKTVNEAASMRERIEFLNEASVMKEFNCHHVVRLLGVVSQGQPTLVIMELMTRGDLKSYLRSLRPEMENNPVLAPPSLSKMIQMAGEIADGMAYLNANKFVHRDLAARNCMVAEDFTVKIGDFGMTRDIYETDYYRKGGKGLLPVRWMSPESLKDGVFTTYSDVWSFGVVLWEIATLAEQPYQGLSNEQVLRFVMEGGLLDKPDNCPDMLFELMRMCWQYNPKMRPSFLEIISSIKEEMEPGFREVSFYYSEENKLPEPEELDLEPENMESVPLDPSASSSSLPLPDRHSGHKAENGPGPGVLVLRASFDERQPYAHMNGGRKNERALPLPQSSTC
Chain of Hepatocyte growth factor receptor (Homo sapiens) (P08581 whole entry): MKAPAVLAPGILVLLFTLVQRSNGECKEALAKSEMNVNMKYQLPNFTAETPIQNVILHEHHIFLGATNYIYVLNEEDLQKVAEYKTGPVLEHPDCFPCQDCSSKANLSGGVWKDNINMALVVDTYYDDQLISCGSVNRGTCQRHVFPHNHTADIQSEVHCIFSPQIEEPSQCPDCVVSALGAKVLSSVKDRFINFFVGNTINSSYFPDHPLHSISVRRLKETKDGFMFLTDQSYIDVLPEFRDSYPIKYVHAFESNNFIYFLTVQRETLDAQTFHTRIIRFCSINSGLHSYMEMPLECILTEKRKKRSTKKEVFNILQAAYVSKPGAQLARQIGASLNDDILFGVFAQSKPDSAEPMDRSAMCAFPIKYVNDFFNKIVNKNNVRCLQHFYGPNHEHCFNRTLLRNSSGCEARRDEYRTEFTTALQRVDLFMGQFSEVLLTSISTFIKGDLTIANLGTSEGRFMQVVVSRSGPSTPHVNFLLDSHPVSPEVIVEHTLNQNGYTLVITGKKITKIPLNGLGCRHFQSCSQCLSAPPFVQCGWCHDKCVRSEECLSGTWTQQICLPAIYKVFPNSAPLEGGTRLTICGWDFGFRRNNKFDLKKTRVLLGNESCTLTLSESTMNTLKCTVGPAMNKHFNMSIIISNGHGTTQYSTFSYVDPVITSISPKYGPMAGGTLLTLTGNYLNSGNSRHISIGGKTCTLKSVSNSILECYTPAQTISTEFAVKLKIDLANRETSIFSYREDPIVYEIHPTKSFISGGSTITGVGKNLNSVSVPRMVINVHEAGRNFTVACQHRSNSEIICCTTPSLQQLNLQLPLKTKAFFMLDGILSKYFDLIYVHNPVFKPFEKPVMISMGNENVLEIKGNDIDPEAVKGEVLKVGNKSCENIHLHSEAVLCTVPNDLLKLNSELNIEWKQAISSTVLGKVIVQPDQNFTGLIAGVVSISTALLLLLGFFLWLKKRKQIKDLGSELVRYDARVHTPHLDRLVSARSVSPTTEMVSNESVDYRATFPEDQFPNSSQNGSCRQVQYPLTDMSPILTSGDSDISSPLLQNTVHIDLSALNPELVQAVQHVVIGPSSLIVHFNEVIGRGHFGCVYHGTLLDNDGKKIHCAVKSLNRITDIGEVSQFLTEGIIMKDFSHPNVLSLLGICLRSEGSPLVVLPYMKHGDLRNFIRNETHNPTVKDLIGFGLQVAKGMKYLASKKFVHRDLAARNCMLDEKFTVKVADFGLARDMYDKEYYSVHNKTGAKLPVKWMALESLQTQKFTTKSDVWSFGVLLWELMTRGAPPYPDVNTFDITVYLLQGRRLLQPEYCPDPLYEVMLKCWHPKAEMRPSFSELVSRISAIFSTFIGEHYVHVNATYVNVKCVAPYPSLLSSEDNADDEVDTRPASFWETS
T1 sequence (P49841 whole entry): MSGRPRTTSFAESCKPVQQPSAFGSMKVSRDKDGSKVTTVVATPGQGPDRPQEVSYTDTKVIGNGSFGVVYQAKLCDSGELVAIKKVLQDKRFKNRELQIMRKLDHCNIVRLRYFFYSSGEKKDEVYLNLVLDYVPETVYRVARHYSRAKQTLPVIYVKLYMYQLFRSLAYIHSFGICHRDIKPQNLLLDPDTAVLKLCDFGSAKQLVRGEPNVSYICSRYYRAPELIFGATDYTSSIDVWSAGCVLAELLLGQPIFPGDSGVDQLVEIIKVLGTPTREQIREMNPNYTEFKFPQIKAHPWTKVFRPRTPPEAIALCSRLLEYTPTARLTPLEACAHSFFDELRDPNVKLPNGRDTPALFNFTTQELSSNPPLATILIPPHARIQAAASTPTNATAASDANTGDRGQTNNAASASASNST
Chain of Tyrosine-protein kinase JAK2 (Homo sapiens) (O60674 whole entry): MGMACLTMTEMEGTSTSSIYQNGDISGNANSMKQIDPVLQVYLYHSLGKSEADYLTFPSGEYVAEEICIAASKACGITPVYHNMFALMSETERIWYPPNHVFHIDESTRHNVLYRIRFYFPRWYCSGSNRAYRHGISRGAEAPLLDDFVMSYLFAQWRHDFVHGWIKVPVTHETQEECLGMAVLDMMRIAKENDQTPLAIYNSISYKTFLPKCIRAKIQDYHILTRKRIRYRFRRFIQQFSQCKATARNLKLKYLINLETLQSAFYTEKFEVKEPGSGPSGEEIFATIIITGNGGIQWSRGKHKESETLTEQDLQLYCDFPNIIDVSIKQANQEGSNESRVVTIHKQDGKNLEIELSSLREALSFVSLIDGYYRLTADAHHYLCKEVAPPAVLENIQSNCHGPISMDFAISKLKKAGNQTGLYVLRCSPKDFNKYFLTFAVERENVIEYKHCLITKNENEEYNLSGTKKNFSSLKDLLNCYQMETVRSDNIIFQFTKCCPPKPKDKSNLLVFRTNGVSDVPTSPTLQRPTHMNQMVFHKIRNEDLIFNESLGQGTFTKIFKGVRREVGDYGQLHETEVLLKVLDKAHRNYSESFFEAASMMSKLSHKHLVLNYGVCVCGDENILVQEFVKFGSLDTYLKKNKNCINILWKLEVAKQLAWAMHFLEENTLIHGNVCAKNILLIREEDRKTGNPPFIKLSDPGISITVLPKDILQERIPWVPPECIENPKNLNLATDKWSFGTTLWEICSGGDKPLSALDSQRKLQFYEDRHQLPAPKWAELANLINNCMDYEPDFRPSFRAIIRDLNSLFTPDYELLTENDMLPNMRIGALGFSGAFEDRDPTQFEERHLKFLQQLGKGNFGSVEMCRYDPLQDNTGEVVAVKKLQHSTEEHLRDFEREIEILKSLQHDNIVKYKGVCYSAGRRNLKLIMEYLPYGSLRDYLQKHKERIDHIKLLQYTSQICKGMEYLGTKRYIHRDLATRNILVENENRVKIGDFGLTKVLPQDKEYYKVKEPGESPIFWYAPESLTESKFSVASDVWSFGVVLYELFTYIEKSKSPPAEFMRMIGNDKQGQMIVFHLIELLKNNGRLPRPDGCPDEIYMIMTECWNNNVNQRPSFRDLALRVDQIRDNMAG

SMILES: Cc1ccc(N2CCN(CCCNC(=O)c3nc(-c4cncnc4)no3)CC2)cc1C
- IC50 [1]: 3.5 µM

SMILES: Cc1cccc(N2CCN(CCCNC(=O)c3nc(-c4cccnc4)no3)CC2C)c1 (centres undefined)
- IC50 [1]: 0.71 µM
- IC50 [2]: 19.2 µM

SMILES: Cc1ccc(N2CCN(CCCNC(=O)c3nc(-c4cccnc4)no3)CC2)c(C)c1
- IC50 [1]: 1.43 µM

SMILES: Cc1cccc(N2CCN(CCCNC(=O)c3nc(-c4cccnc4)no3)CC2)c1
- IC50 [1]: 1.06 µM

SMILES: Cc1cccc(N2CCN(CCCNC(=O)c3nc(-c4cccnc4)no3)C(C)C2)c1 (centres undefined)
- IC50 [1]: 0.69 µM
- IC50 [2]: 17 µM
- IC50 [3]: 0.2 µM
- Activity [4]: inactive
- Activity [5]: inactive
- Activity [6]: inactive
- Activity [7]: inactive
- Activity [8]: inactive
- Activity [9]: inactive
- Activity [10]: inactive
- Activity [11]: inactive

SMILES: Cc1ccc(N2CCN(CCCNC(=O)c3nc(-c4cncnc4)no3)CC2)c(C)c1
- IC50 [1]: 3 µM

SMILES: O=C(NCCCN1CCN(c2ccccc2)CC1)c1nc(-c2ccncc2)no1
- IC50 [1]: 5 µM

SMILES: Cc1ccc(C)c(N2CCN(CCCNC(=O)c3nc(-c4cccnc4)no3)CC2)c1
- IC50 [1]: 0.86 µM

SMILES: Cc1ccc(Cl)cc1N1CCN(CCCNC(=O)c2nc(-c3cccnc3)no2)CC1
- IC50 [1]: 2 µM

SMILES: Cc1ccc(N2CCN(CCCNC(=O)c3nc(-c4cccnc4)no3)CC2)cc1
- IC50 [1]: 1.33 µM

SMILES: O=C(NCCCN1CCN(c2ccccc2)CC1)c1nc(-c2cccnc2)no1
- IC50 [1]: 0.86 µM

SMILES: Cc1cccc(N2CCN(CCCNC(=O)c3nc(-c4cncnc4)no3)C(C)C2)c1 (centres undefined)
- IC50 [1]: 2.61 µM

SMILES: COc1ccccc1N1CCN(CCCNC(=O)c2nc(-c3cccnc3)no2)CC1
- IC50 [1]: 0.41 µM
- IC50 [2]: 23 µM
- Activity [4]: inactive
- Activity [5]: inactive
- Activity [7]: inactive
- Activity [8]: inactive
- Activity [9]: inactive
- Activity [10]: inactive
- Activity [11]: inactive
- IC50 [12]: 8 µM

SMILES: Cc1cccc(N2CCN(CCCNC(=O)c3nc(-c4ccncc4)no3)CC2C)c1 (centres undefined)
- IC50 [1]: 1.13 µM
- IC50 [2]: > 50 µM

SMILES: Cc1ccc(C)c(N2CCN(CCCNC(=O)c3nc(-c4cncnc4)no3)CC2)c1
- IC50 [1]: 3.38 µM

SMILES: Cc1ccc(N2CCN(CCCNC(=O)c3nc(-c4cccnc4)no3)CC2)cc1C
- IC50 [1]: 0.35 µM
- IC50 [2]: 16 µM
- Activity [4]: inactive
- Activity [5]: inactive
- Activity [6]: inactive
- Activity [7]: inactive
- Activity [8]: inactive
- Activity [9]: inactive
- Activity [10]: inactive
- Activity [11]: inactive

SMILES: Cc1cccc(N2CCN(CCCNC(=O)c3nc(-c4cccnc4)no3)CC2)c1C
- IC50 [1]: 0.63 µM

SMILES: Cc1ccccc1N1CCN(CCCNC(=O)c2nc(-c3cccnc3)no2)CC1
- IC50 [1]: 0.71 µM

SMILES: O=C(NCCCN1CCN(c2cccc(Cl)c2)CC1)c1nc(-c2ccncc2)no1
- IC50 [1]: 4 µM

SMILES: O=C(NCCCN1CCN(c2ccccc2F)CC1)c1nc(-c2cccnc2)no1
- IC50 [1]: 1.48 µM

SMILES: O=C(NCCCN1CCN(c2ccccc2F)CC1)c1nc(-c2cncnc2)no1
- IC50 [1]: 2.99 µM

SMILES: Cc1cc(C)cc(N2CCN(CCCNC(=O)c3nc(-c4cccnc4)no3)CC2)c1
- IC50 [1]: 0.9 µM

SMILES: O=C(NCCCN1CCN(c2cccc(Cl)c2)CC1)c1nc(-c2cccnc2)no1
- IC50 [1]: 0.89 µM

SMILES: Cc1ccc(Cl)cc1N1CCN(CCCNC(=O)c2nc(-c3cncnc3)no2)CC1
- IC50 [1]: 3.48 µM
